Experimental data reported in ChEMBL document CHEMBL3774373, “Activity and Predicted Nephrotoxicity of Synthetic Antibiotics Based on Polymyxin B” (J Med Chem, 2016).
Converted amounts (≈) assume the structure as drawn. Numbered stars: 1 amine (or outer) side, 2 acyl side, 3 side chain; on linkers, the order of the positions; unused ones are H or OH. Bridge positions count the residues as written; N and C are the ends. Square brackets hold non-standard residues; d marks the D form. Peptide text beside a SMILES is read from it. * marks the point of attachment. Benzoyl(4-OPh) = O=C(c1ccc(Oc2ccccc2)cc1)*; Benzoyl(4-Ph) = O=C(c1ccc(-c2ccccc2)cc1)*; X1 = c1ccc(-c2ccc(N*)cc2)cc1; Octanoyl = CCCCCCCC(=O)*; Dab = NCC[C@H](N)C(=O)O; CO = O=C([*:1])[*:2]

How the values were obtained:
[1] = tested on: Escherichia coli; assay: Antibacterial activity against Escherichia coli ATCC 25922 after 18 hrs by 2 fold serial dilution method; assay type: functional; settings: ATCC 25922, 18 h
Procedure, shortened: (§1)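 Overnight cultures in nutrient or Mueller Hinton broth at 37 °C with shaking, diluted 50-fold into fresh MHB and grown 1.5–3 h to mid-log. Inoculum 5×10^5 CFU/mL in 2-fold serial dilutions, final range 32 to 0.015 μg/mL. MIC read visually after 18 h at 37 °C as the lowest concentration with no visible growth.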

[2] = tested on: Klebsiella pneumoniae; assay: Antibacterial activity against Klebsiella pneumoniae ATCC 13883 after 18 hrs by 2 fold serial dilution method; assay type: functional; settings: ATCC 13883, 18 h; procedure, shortened: as §1
[3] = tested on: Klebsiella pneumoniae; assay: Antibacterial activity against multidrug resistant Klebsiella pneumoniae ATCC 700603 after 18 hrs by 2 fold serial dilution method; assay type: functional; settings: Klebsiella pneumoniae, 700603, 18 h
Procedure, shortened: (§2)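 Overnight cultures at 37 °C in nutrient or Mueller Hinton broth with shaking were diluted 50-fold in MHB and grown 1.5–3 h to mid-log phase. The inoculum was 5×10^5 CFU/mL in MHB. Compounds were 2-fold serially diluted, final 32 to 0.015 μg/mL. After 18 h at 37 °C, the MIC was read visually as the lowest concentration with no visible growth.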

[4] = tested on: Klebsiella pneumoniae; assay: Antibacterial activity against Klebsiella pneumoniae ATCC BAA-2146 expressing NDM-1 after 18 hrs by 2 fold serial dilution method; assay type: functional; settings: ATCC BAA-2146, 18 h; procedure, shortened: as §2
[5] = tested on: Acinetobacter baumannii; assay: Antibacterial activity against Acinetobacter baumannii ATCC 19606 after 18 hrs by 2 fold serial dilution method; assay type: functional; settings: ATCC 19606, 18 h; procedure, shortened: as §1
[6] = tested on: Pseudomonas aeruginosa; assay: Antibacterial activity against Pseudomonas aeruginosa ATCC 27853 after 18 hrs by 2 fold serial dilution method; assay type: functional; settings: ATCC 27853, 18 h; procedure, shortened: as §1
[7] = tested on: Pseudomonas aeruginosa; assay: Antibacterial activity against clinical isolate polymyxin resistant Pseudomonas aeruginosa FADDI-PA070 after 18 hrs by 2 fold serial dilution method; assay type: functional; settings: FADDI-PA070, 18 h
Procedure, shortened: (§3)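 Polymyxin-resistant clinical isolates were grown overnight at 37 °C in NB or MHB with shaking, diluted 50-fold in MHB and grown 1.5–3 h to mid-log phase. The inoculum was 5×10^5 CFU/mL. Compounds were 2-fold broth serial dilutions, final 32 to 0.015 μg/mL; the polymyxin controls ran 128–0.06 μg/mL. The MIC was the lowest concentration with no visible growth after 18 h at 37 °C.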

[8] = tested on: Pseudomonas aeruginosa; assay: Antibacterial activity against clinical isolate polymyxin resistant Pseudomonas aeruginosa PA9704 after 18 hrs by 2 fold serial dilution method; assay type: functional; settings: PA9704, 18 h; procedure, shortened: as §3
[9] = tested on: Acinetobacter baumannii; assay: Antibacterial activity against clinical isolate carbapenem and polymyxin resistant Acinetobacter baumannii Ptyela 100734512:2 after 18 hrs by 2 fold serial dilution method; assay type: functional; settings: Ptyela 100734512:2, 18 h; procedure, shortened: as §3
[10] = tested on: Klebsiella pneumoniae; assay: Antibacterial activity against clinical isolate carbapenem and polymyxin resistant Klebsiella pneumoniae Koprana 100650661:1 after 18 hrs by 2 fold serial dilution method; assay type: functional; settings: Koprana 100650661:1, 18 h; procedure, shortened: as §3
[11] = tested on: Klebsiella pneumoniae; assay: Antibacterial activity against clinical isolate carbapenem and polymyxin resistant Klebsiella pneumoniae 138-16357-20362 after 18 hrs by 2 fold serial dilution method; assay type: functional; settings: 138-16357-20362, 18 h; procedure, shortened: as §3
[12] = tested on: Escherichia coli; assay: Antibacterial activity against Escherichia coli IFO12734; assay type: functional
[13] = tested on: Pseudomonas aeruginosa; assay: Antibacterial activity against Pseudomonas aeruginosa IFO3080; assay type: functional
[14] = Cytotoxicity against human HepG2 cells after 24 hrs by resazurin assay; assay type: cell-based; settings: HepG2 cells
[15] = tested on: Staphylococcus aureus; assay: microbe, parasite or virus in culture; settings: ATCC 25923, 18 h
[16] = Cytotoxicity against HEK293 cells after 24 hrs by resazurin assay; assay type: cell-based; settings: human, HEK293 cells
[17] = Cytotoxicity against HK2 cells assessed as LDH release by Western blot analysis; assay type: cell-based, HK-2; settings: human, primary human renal proximal tubule epithelial cells; read-out: CC50
[18] = Cytotoxicity against HK2 cells assessed as GGT release by Western blot analysis; assay type: cell-based, HK-2; settings: human, primary human renal proximal tubule epithelial cells; read-out: CC50
[19] = Cytotoxicity against HK2 cells assessed as LDH release by Western blot analysis; settings: human, hk-2
[20] = Cytotoxicity against primary human proximal tubule cells assessed as GGT release at 100 ug/mL by Western blot analysis
[21] = tested on: Escherichia coli; assay: Antibacterial activity against Escherichia coli ATCC 26 after 18 hrs by 2 fold serial dilution method; assay type: functional; settings: ATCC 26, 18 h; procedure, shortened: as §2

SMILES	MIC [1]	MIC [2]	MIC [3]	MIC [4]	MIC [5]	MIC [6]	MIC [7]	MIC [8]	MIC [9]	MIC [10]	MIC [11]	CC50 at 24 h [14]	MIC [15]	CC50 at 24 h [16]	CC50 [17]	CC50 [18]	Activity [19]	Activity [20]	other results
CCCCCCCC(=O)N[C@@H](CCN)C(=O)N[C@H](C(=O)N[C@@H](CCN)C(=O)N[C@H]1CCNC(=O)[C@H]([C@@H](C)O)NC(=O)[C@H](CCN)NC(=O)[C@H](CCN)NC(=O)[C@H](CC(C)C)NC(=O)[C@@H](Cc2ccccc2)NC(=O)[C@H](CCN)NC1=O)[C@@H](C)O (Octanoyl-[Dab]T[Dab][Dab][Dab][dF]L[Dab][Dab]T; lactam 4-C)	0.5 µg/mL (≈ 0.42 µM)	2 µg/mL (≈ 1.68 µM)	1 µg/mL (≈ 0.841 µM)	0.5 µg/mL (≈ 0.42 µM)	0.5 µg/mL (≈ 0.42 µM)	1 µg/mL (≈ 0.841 µM)	> 32 µg/mL	> 128 µg/mL	> 64 µg/mL	> 128 µg/mL	> 128 µg/mL	> 300 µM	> 128 µg/mL						MIC [12]: 0.5 µM (≈ 0.595 µg/mL); MIC [13]: 1 µM (≈ 1.19 µg/mL)
CC(C)C[C@@H]1NC(=O)[C@@H](Cc2ccccc2)NC(=O)[C@H](CCN)NC(=O)[C@@H](NC(=O)[C@H](CCN)NC(=O)[C@@H](NC(=O)[C@H](CCN)NC(=O)c2ccc(-c3ccccc3)cc2)[C@@H](C)O)CCNC(=O)[C@H]([C@@H](C)O)NC(=O)[C@H](CCN)NC(=O)[C@H](CCN)NC1=O ({Benzoyl(4-Ph)}-[Dab]T[Dab][Dab][Dab][dF]L[Dab][Dab]T; lactam 4-C)	0.5 µg/mL (≈ 0.402 µM)	0.5 µg/mL (≈ 0.402 µM)	1 µg/mL (≈ 0.804 µM)	0.5 µg/mL (≈ 0.402 µM)	0.5 µg/mL (≈ 0.402 µM)	1 µg/mL (≈ 0.804 µM)	8 µg/mL (≈ 6.43 µM)	> 32 µg/mL	8 µg/mL (≈ 6.43 µM)	> 32 µg/mL	> 32 µg/mL	298 µM	> 32 µg/mL	297 µM	> 128 µg/mL	> 128 µg/mL	Non-toxic	Non-toxic	
CC(C)C[C@@H]1NC(=O)[C@@H](Cc2ccccc2)NC(=O)[C@H](CCN)NC(=O)[C@@H](NC(=O)[C@H](CCN)NC(=O)[C@@H](NC(=O)[C@H](CCN)NC(=O)c2ccc(Oc3ccccc3)cc2)[C@@H](C)O)CCNC(=O)[C@H]([C@@H](C)O)NC(=O)[C@H](CCN)NC(=O)[C@H](CCN)NC1=O ({Benzoyl(4-OPh)}-[Dab]T[Dab][Dab][Dab][dF]L[Dab][Dab]T; lactam 4-C)	0.5 µg/mL (≈ 0.397 µM)	0.5 µg/mL (≈ 0.397 µM)	0.5 µg/mL (≈ 0.397 µM)	0.5 µg/mL (≈ 0.397 µM)	0.5 µg/mL (≈ 0.397 µM)	1 µg/mL (≈ 0.794 µM)	8 µg/mL (≈ 6.35 µM)	32 µg/mL (≈ 25.4 µM)	16 µg/mL (≈ 12.7 µM)	> 32 µg/mL	> 32 µg/mL	287 µM	> 32 µg/mL	296 µM	> 128 µg/mL	> 128 µg/mL	Non-toxic	Non-toxic	
CC(C)C[C@@H]1NC(=O)[C@@H](Cc2ccccc2)NC(=O)[C@H](CCN)NC(=O)[C@@H](NC(=O)[C@H](CCN)NC(=O)[C@@H](NC(=O)[C@H](CCN)NC(=O)Nc2ccc(-c3ccccc3)cc2)[C@@H](C)O)CCNC(=O)[C@H]([C@@H](C)O)NC(=O)[C@H](CCN)NC(=O)[C@H](CCN)NC1=O ({X1-CO}-[Dab]T[Dab][Dab][Dab][dF]L[Dab][Dab]T; lactam 4-C)	2 µg/mL (≈ 1.59 µM)	2 µg/mL (≈ 1.59 µM)	2 µg/mL (≈ 1.59 µM)	1 µg/mL (≈ 0.795 µM)	1 µg/mL (≈ 0.795 µM)	1 µg/mL (≈ 0.795 µM)	16 µg/mL (≈ 12.7 µM)	8 µg/mL (≈ 6.36 µM)	16 µg/mL (≈ 12.7 µM)	16 µg/mL (≈ 12.7 µM)	> 32 µg/mL	316 µM	32 µg/mL (≈ 25.4 µM)	> 300 µM	> 128 µg/mL	> 128 µg/mL			MIC [21]: 2.5 µg/mL (≈ 1.99 µM)
